According to ChEMBL document CHEMBL1909609, “Synthesis of purine modified 2'-C-methyl nucleosides as potential anti-HCV agents” (Bioorg Med Chem Lett, 2011):
Activity calls are given as the source filed them. The rule behind the calls is not given here.

Experiments:
[1] = Cytotoxicity against human PBMC after 5 days; type: cell-based
[2] = (§1) Cytotoxicity against human CEM after 5 days; type: cell-based, CCRF-CEM; conditions: CEM cells (CCRF-CEM)
[3] = Cytotoxicity against african green monkey Vero after 5 days; type: cell-based; conditions: chlorocebus sabaeus, Vero cells
[4] = system: Human immunodeficiency virus 1; test: Antiviral activity against HIV1 LAI infected in human peripheral blood mononuclear cells assessed as inhibition of viral replication after 5 days by quantitative RT-PCR analysis; type: functional, organism-based; conditions: Human immunodeficiency virus 1, LAI, 120 h
Method in brief: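 Primary human PBM cells were infected with HIV-1 LAI, and AZT was run as the positive standard.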

[5] = target: T1, Adenosine deaminase (Homo sapiens) (UniProt P00813); test: Activity at adenosine deaminase assessed as nitrogen to oxygen transformation
T1 sequence (whole entry): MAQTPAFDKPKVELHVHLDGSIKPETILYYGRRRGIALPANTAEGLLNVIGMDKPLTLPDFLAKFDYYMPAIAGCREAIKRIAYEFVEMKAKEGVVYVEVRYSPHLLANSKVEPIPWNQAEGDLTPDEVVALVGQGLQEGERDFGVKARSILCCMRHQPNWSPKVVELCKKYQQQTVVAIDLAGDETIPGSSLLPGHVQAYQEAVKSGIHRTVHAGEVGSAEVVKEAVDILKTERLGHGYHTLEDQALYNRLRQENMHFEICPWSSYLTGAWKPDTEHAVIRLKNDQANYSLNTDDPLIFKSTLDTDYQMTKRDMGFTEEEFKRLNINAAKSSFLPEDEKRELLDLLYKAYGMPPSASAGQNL

Huh-7 = test: Cytotoxicity against human HuH7 cells assessed as rRNA level at 10 uM; type: cell-based; conditions: huh-7, 10 µM
Method in brief: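 Huh7 cells carrying a subgenomic HCV replicon were given compound at 10 μM. Cytotoxicity was measured alongside anti-HCV activity by extracting and amplifying ribosomal RNA together with HCV RNA.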

Hepatitis C virus [6] = test: Antiviral activity against HCV infected in human HuH7 cells assessed as inhibition of viral replication at 10 uM by RT-PCR analysis; type: functional, Hepacivirus hominis; conditions: Huh-7
Method in brief: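 Huh7 cells carrying a subgenomic HCV replicon, with compounds tested at 10 μM. HCV RNA and ribosomal RNA were extracted and amplified together, so cytotoxicity was read at the same time as replicon inhibition.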

[7] = target: T1, Adenosine deaminase (Homo sapiens); test: Activity at adenosine deaminase
Method in brief: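 ADA inhibition assay: 140 μM adenosine (final) with 0.01 units adenosine deaminase in 50 mM potassium phosphate, pH 7.4; compounds at 10 μM. Absorbance at 265 nm followed over four minutes. Inhibition judged from the change in slope relative to no-compound control, with a slope nearing zero indicating inhibition.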

CCRF-CEM = test: as §1; type: cell-based; conditions: ccrf-cem, 120 h
Hepatitis C virus [8] = test: Antiviral activity against HCV infected in human HuH7 cells assessed as inhibition of viral replication by RT-PCR analysis; type: functional, organism-based, Hepacivirus hominis; conditions: Huh-7
Method in brief: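 Subgenomic HCV replicon system in Huh7 cells. HCV RNA and ribosomal RNA were both extracted and amplified, with the rRNA signal giving cytotoxicity at the same time as antiviral activity.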

[9] = Chemical stability of the compound in phosphate buffer at pH 7.4 assessed as formation of complex mixture product after 3 days; type: physicochemical; conditions: pH 7.4, 72 h

Row | Compound | CC50 at 120 h [1] | CC50 at 120 h [2] | CC50 at 120 h [3] | EC50 [4] | EC90 [4] | Activity [5] | Activity (Huh-7) | inhibition at 10 µM (Hepatitis C virus [6]) | Activity [7] | CC50 (CCRF-CEM) | EC50 (Hepatitis C virus [8]) | Stability [9]
1 | C[C@@]1(O)[C@H](O)[C@@H](CO)O[C@H]1n1cnc2c(N)n[nH]c(=O)c21 | > 100 µM | > 100 µM | > 100 µM | > 100 µM | > 100 µM | inactive | 0% | 0% |  |  |  | 
2 | C[C@@]1(O)[C@H](O)[C@@H](CO)O[C@H]1n1cnc2c(N)nc(-n3cc([Si](C)(C)C)nn3)nc21 | > 100 µM | > 100 µM | > 100 µM | > 100 µM | > 100 µM |  | 0% | 0% |  |  |  | 
3 | CCOC(=O)[C@H](C)NP(=O)(OC[C@H]1O[C@@H](n2cnc3c(C)nc(N)nc32)[C@](C)(O)[C@@H]1O)Oc1ccccc1 (some centres undefined) | > 100 µM | > 100 µM | > 100 µM | 68 µM | > 100 µM |  | 0% | 0% |  |  |  | 
4 | C[C@@]1(O)[C@H](O)[C@@H](CO)O[C@H]1n1cnc2c(N)nc(N=[N+]=[N-])nc21 | > 100 µM | > 100 µM | > 100 µM | > 100 µM | > 100 µM |  | 0% | 5.2% |  |  |  | 
5 | C[C@@]1(O)[C@H](O)[C@@H](CO)O[C@H]1n1cnc2c(=N)n(N)[nH]c(=O)c21 | > 100 µM | > 100 µM | > 100 µM | > 100 µM | > 100 µM |  | 0% | 0% |  |  |  | 
6 | C[C@@]1(O)[C@H](O)[C@@H](CO)O[C@H]1n1cnc2c(N)nc(-n3ccnn3)nc21 | > 100 µM | > 100 µM | > 100 µM | > 100 µM | > 100 µM | inactive | 0% | 0% | Active |  |  | 
7 | C[C@@]1(O)[C@H](O)[C@@H](CO)O[C@H]1n1cnc2c(=O)[nH]nc(N)c21 | > 100 µM | > 100 µM | > 100 µM | > 100 µM | > 100 µM |  | 0% | 0% |  |  |  | 
8 | C[C@@]1(OC(=O)c2ccccc2)[C@H](OC(=O)c2ccccc2)[C@@H](COC(=O)c2ccccc2)O[C@H]1n1cnc2c(Cl)nc(NO)nc21 | 43 µM |  | > 100 µM | 17 µM | 65 µM |  | 100% | 100% |  | 7.3 µM |  | 
9 | CCOP(=O)(O)c1nc(N)nc2c1ncn2[C@@H]1O[C@H](CO)[C@@H](O)[C@@]1(C)O | > 100 µM | > 100 µM | > 100 µM | > 100 µM | > 100 µM | inactive | 15% | 19% |  |  |  | 
10 | CCOC(=O)[C@H](C)NP(=O)(OC[C@H]1O[C@@H](n2cnc3c(N)nc(NN)nc32)[C@](C)(O)[C@@H]1O)Oc1ccccc1 (some centres undefined) |  |  |  |  |  |  |  |  |  |  | 0.9 µM | 
11 | C[C@@]1(O)[C@H](O)[C@@H](CO)O[C@H]1n1cnc2c(N)nc(Cl)nc21 | > 100 µM | > 100 µM | > 100 µM | > 100 µM | > 100 µM |  | 5.8% | 0% |  |  |  | 
12 | Cc1nc2c3ncn([C@@H]4O[C@H](CO)[C@@H](O)[C@@]4(C)O)c3nc(N)n2n1 | > 100 µM | > 100 µM | > 100 µM | > 100 µM | > 100 µM |  | 0% | 0% |  |  |  | 
13 | C[C@@]1(OC(=O)c2ccccc2)[C@H](OC(=O)c2ccccc2)[C@@H](COC(=O)c2ccccc2)O[C@H]1n1cnc2c(N)nc(NO)nc21 | > 100 µM | 27 µM | 42 µM | 8.7 µM | 42 µM |  | 76% | 66% |  |  |  | 
14 | C[C@@]1(O)[C@H](O)[C@@H](CO)O[C@H]1n1cnc(C(=O)NN)c1/C(N)=N/N | > 100 µM | > 100 µM | > 100 µM | > 100 µM | > 100 µM |  | 9% | 0% |  |  |  | 
15 | C[C@@]1(O)[C@H](O)[C@@H](CO)O[C@H]1n1cnc2c1nc(N)n1nc(-c3ccco3)nc21 | > 100 µM | > 100 µM | > 100 µM | > 100 µM | > 100 µM |  | 0% | 0% |  |  |  | 
16 | COc1nc(Cl)nc2c1ncn2[C@@H]1O[C@H](CO)[C@@H](O)[C@@]1(C)O | > 100 µM | > 100 µM | > 100 µM | > 100 µM | > 100 µM |  | 9.8% | 14% |  |  |  | 
17 | C[C@@]1(O)[C@H](O)[C@@H](CO)O[C@H]1n1cnc2c(N)nc(NN)nc21 | > 100 µM | > 100 µM | > 100 µM | > 100 µM | > 100 µM |  | 7% | 85% |  |  | 6 µM | Unstable
18 | CCOP(=O)(OCC)c1nc(N)nc2c1ncn2[C@@H]1O[C@H](CO)[C@@H](O)[C@@]1(C)O | > 100 µM | > 100 µM | > 100 µM | > 100 µM | > 100 µM | inactive | 15% | 19% |  |  |  | 
19 | Cc1nc(N)nc2c1ncn2[C@@H]1O[C@H](CO)[C@@H](O)[C@@]1(C)O | > 100 µM | 13 µM | > 100 µM | 70 µM | > 100 µM |  | 0% | 0% |  |  |  | 
